Laboratory results as given in ChEMBL document CHEMBL1136692, “Pharmacokinetic optimization of 3-amino-6-chloropyrazinone acetamide thrombin inhibitors. Implementation of P3 pyridine N-oxides to deliver an orally bioavailable series containing P1 N-benzylamides” (Bioorg Med Chem Lett, 2003).

Key:
[1] = Partition coefficient (logP) of the compound; format: physicochemical; settings: octanol/water
[2] = t1/2 in dog; format: ADME, organism-based, Canis lupus familiaris; settings: in vivo
Method in brief: (§1)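 Dog pharmacokinetics after oral dosing at 1 mg/kg, or at 0.7 or 0.5 mg/kg where footnoted. Cmax (µM) and oral half-life (h) from plasma levels.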

[3] = Maximum plasma concentration (Cmax) in dog at a dose of 1 mg/kg; format: ADME, organism-based, Canis lupus familiaris; design: dose 1 mg/kg; method in brief: as §1
Homo sapiens [4] = species: Homo sapiens; assay: Human microsome stabilities are reported as the ratio of the % remaining after a 1 hr incubation versus the internal standard thrombin inhibitor; format: functional; design: unit not given here
Homo sapiens [5] = species: Homo sapiens; assay: Concentration required to double the activated partial thromboplastin time (aPPT) in human plasma; format: functional, cell-free
Method in brief: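 Anticoagulant assay in human plasma. The value is the concentration of inhibitor that doubles the activated partial thromboplastin time (2×aPTT).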

Prothrombin = Prothrombin (Homo sapiens, UniProt P00734); assay: Inhibitory activity against human thrombin
[6] = Maximum plasma concentration (Cmax) in dog at a dose of […] mg/kg; format: ADME, organism-based, Canis lupus familiaris
[7] = Compound was tested for percent protein binding (PB) in dog; format: ADME, organism-based, Canis lupus familiaris; settings: read-out: PB (converted)
Method in brief: (§2)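 Plasma protein binding given as percent free drug, measured in dog plasma and in human plasma.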

[8] = Compound was tested for percent protein binding (PB) in human; format: ADME; settings: read-out: PB (converted); method in brief: as §2
[9] = Vd in dog; format: ADME, organism-based, Canis lupus familiaris; settings: in vivo
Method in brief: (§3)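 Dog pharmacokinetics. Parameters are plasma clearance (mL/min/kg), volume of distribution (L/kg), iv half-life (h) and oral bioavailability F (%).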

[10] = Plasma clearance (pharmacokinetic parameter) in dog was determined; format: ADME, organism-based, Canis lupus familiaris; settings: read-out: Clp; method in brief: as §3
[11] = Half life period after intravenous administration in dog; format: ADME, organism-based, Canis lupus familiaris; settings: in vivo; method in brief: as §3
[12] = Oral bioavailability in dog; format: ADME, organism-based, Canis lupus familiaris; settings: in vivo; method in brief: as §3
[13] = Vd (1 mg/kg) was determined in dog (in vivo); format: ADME, organism-based, Canis lupus familiaris
Method in brief: (§4)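 Plasma clearance and volume of distribution determined at a species-specific dose: 1 mg/kg for dog, 10 mg/kg for rat, 5 mg/kg for rhesus.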

[14] = Maximum plasma concentration (Cmax) in rhesus monkey(in vivo) at a dose of 5 mg/kg; format: ADME, organism-based; design: dose 5 mg/kg; settings: cercopithecidae
Method in brief: (§5)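 Maximum plasma concentration in rat (10 mg/kg) and in rhesus (5 mg/kg), each measured at the dose stated for its species.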

[15] = Plasma clearance (pharmacokinetic parameter) in dog (in vivo) at a dose of 1 mg/kg; format: ADME, organism-based, Canis lupus familiaris; design: dose 1 mg/kg; settings: read-out: Clp; method in brief: as §4
[16] = Plasma clearance (pharmacokinetic parameter) in rat (in vivo) at a dose of 10 mg/kg; format: ADME, organism-based; design: dose 10 mg/kg; settings: read-out: Clp; method in brief: as §4
[17] = Plasma clearance (pharmacokinetic parameter) in rhesus (in vivo) at a dose of 5 mg/kg; format: ADME, organism-based, Macaca mulatta; design: dose 5 mg/kg; settings: rhesus monkey, read-out: Clp; method in brief: as §4
[18] = Maximum plasma concentration (Cmax) in rat (in vivo) at a dose of 10 mg/kg; format: ADME, organism-based; design: dose 10 mg/kg; method in brief: as §5
[19] = Half life period after intravenous administration (1 mg/kg) was determined in dog (in vivo); format: ADME, organism-based, Canis lupus familiaris
[20] = Maximum plasma concentration (Cmax) in dog (in vivo) at a dose of 1 mg/kg; format: ADME, organism-based, Canis lupus familiaris; design: dose 1 mg/kg; method in brief: as §1
[21] = Oral bioavailability (10 mg/kg) was determined in rat; format: ADME, organism-based; settings: in vivo
[22] = Half life period after intravenous administration (10 mg/kg) was determined in rat (in vivo); format: ADME, organism-based
[23] = Half life period after intravenous administration (5 mg/kg) was determined in rhesus (in vivo); format: ADME, organism-based, Macaca mulatta; settings: rhesus monkey
[24] = Vd (10 mg/kg) was determined in rat (in vivo); format: ADME, organism-based; method in brief: as §4
[25] = Vd (5 mg/kg) was determined in rhesus (in vivo); format: ADME, organism-based, Macaca mulatta; settings: rhesus monkey; method in brief: as §4
Rattus norvegicus [26] = assay: […] activated partial thromboplastin time(APPT) after intravenous administration in rat model of FeCl3-induced carotid thrombosis; format: functional
Rattus norvegicus [27] = assay: Thrombin time of occlusion after intravenous administration in rat model of FeCl3-induced carotid thrombosis; format: functional
Rattus norvegicus [28] = assay: Time of occlusion after intravenous administration in rat model of FeCl3-induced carotid thrombosis; format: functional
Method in brief: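 Rat carotid artery thrombosis induced with FeCl3. Compound given iv as a continuous infusion (µg/kg/min; vehicle 0.3% DMSO). Read-outs: incidence of occlusion, time to occlusion, thrombin time, aPTT (s) and plasma level (µM).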

[29] = Oral bioavailability (1 mg/kg) was determined in dog; settings: in vivo
[30] = Oral bioavailability (5 mg/kg) was determined in rhesus; settings: Macaca mulatta, rhesus monkey, in vivo

SMILES	logP [1]	half-life [2] [h]	Cmax [3] [nM]	Ki (Prothrombin) [nM]	Ratio (Homo sapiens [4])	Concentration (Homo sapiens [5]) [µM]	other results
COc1cccc(CNC(=O)Cn2c(Cl)cnc(NCC(F)(F)c3cccc[n+]3[O-])c2=O)c1	1.31	2.8	1220	1.2	0.71	0.43	–
Cc1ccccc1CNC(=O)Cn1c(Cl)cnc(NCC(F)(F)c2cccc[n+]2[O-])c1=O	1.74	3.6	1760	–	–	0.77	–
O=C(Cn1c(Cl)cnc(NCC(F)(F)c2ccccn2)c1=O)NCc1ncccc1F [DPOC-4088]	–	–	–	–	–	0.78	fraction unbound [7]: 0.67; fraction unbound [8]: 0.86; Vd [9]: 0.62 L/kg; clearance [10]: 2.2 mL/min/kg; half-life [11]: 4.5 h
O=C(Cn1c(Cl)cnc(NCC(F)(F)c2cccc[n+]2[O-])c1=O)NCc1ccc(F)c(Cl)c1	1.98	2.4	420	3.6	0	0.78	–
O=C(Cn1c(Cl)cnc(NCC(F)(F)c2cccc[n+]2[O-])c1=O)NCc1ncccc1F	0.19	2.5	1780	3.1	6.5	0.54	fraction unbound [7]: 0.2; fraction unbound [8]: 0.3; Vd [9]: 1.13 L/kg; bioavailability [12]: 83%; clearance [10]: 4.91 mL/min/kg; half-life [11]: 2.9 h
O=C(Cn1c(Cl)cnc(NCC(F)(F)c2cccc[n+]2[O-])c1=O)NCc1ncccc1Cl	0.75	5.5	–	2.9	1.3	0.47	fraction unbound [7]: 0.5; fraction unbound [8]: 0.59; Vd [9]: 1.17 L/kg; clearance [10]: 3.03 mL/min/kg; Cmax ([6]; 0.7 mg/kg): 1090 nM; half-life [11]: 6 h
O=C(Cn1c(Cl)cnc(NCC(F)(F)c2cccc[n+]2[O-])c1=O)NCc1cccc(OC(F)F)c1	1.73	4.8	120	7	0.54	0.97	–
O=C(Cn1c(Cl)cnc(NCC(F)(F)c2cccc[n+]2[O-])c1=O)NCc1c(F)ccc(F)c1F	1.42	3.5	1510	1.1	0.04	0.31	–
O=C(Cn1c(Cl)cnc(NCC(F)(F)c2cccc[n+]2[O-])c1=O)NCc1ccccc1F	1.39	4.9	3500	–	–	0.4	Vd [13]: 0.49 L/kg; Cmax [14]: 1050 nM; clearance [15]: 1.55 mL/min/kg; clearance [16]: 43 mL/min/kg; clearance [17]: 19 mL/min/kg; Cmax [18]: 1940 nM; half-life [19]: 6.3 h; Cmax [20]: 3280 nM; bioavailability [21]: 52%; half-life [22]: 0.43 h; half-life [23]: 1.1 h; Vd [24]: 0.93 L/kg; Vd [25]: 1.5 L/kg; APTT (Rattus norvegicus [26]): 22.6 s; TT (Rattus norvegicus [27]): 59.3 s; TTO (Rattus norvegicus [28]): 15; bioavailability [29]: 40%; bioavailability [30]: 21%
O=C(Cn1c(Cl)cnc(NCC(F)(F)c2cccc[n+]2[O-])c1=O)NCc1ccccc1OC(F)(F)F	2.34	3	1670	2.4	0	0.81	–
O=C(Cn1c(Cl)cnc(NCC(F)(F)c2cccc[n+]2[O-])c1=O)NCc1ccccc1OC(F)F	1.63	2.8	2030	3	0	0.69	–
O=C(Cn1c(Cl)cnc(NCC(F)(F)c2cccc[n+]2[O-])c1=O)NCc1cc(Cl)ccc1Cl	2.61	2.1	110	0.087	1.04	0.39	–
O=C(Cn1c(Cl)cnc(NCC(F)(F)c2cccc[n+]2[O-])c1=O)NCc1ccccc1Cl	1.89	2.9	700	2.5	0.15	0.54	–
O=C(Cn1c(Cl)cnc(NCC(F)(F)c2cccc[n+]2[O-])c1=O)NCc1ccccc1OCC(F)(F)F	1.93	2.5	2290	1.8	0	0.58	–
O=C(Cn1c(Cl)cnc(NCC(F)(F)c2cccc[n+]2[O-])c1=O)NCc1cc(F)ccc1F	Not Active	3.9	2290	2.4	0.05	0.43	–
O=C(Cn1c(Cl)cnc(NCC(F)(F)c2cccc[n+]2[O-])c1=O)NCc1cc(Cl)ccc1F	Not Active	2.1	480	0.16	0	0.31	–
O=C(Cn1c(Cl)cnc(NCC(F)(F)c2cccc[n+]2[O-])c1=O)NCc1cccc(Cl)c1Cl	2.14	2.5	290	2	0.39	0.88	–

More lines, in order of falling Ki (Prothrombin), values ahead:

logP [1]	half-life [2] [h]	Cmax [3] [nM]	Ki (Prothrombin) [nM]	SMILES	Ratio (Homo sapiens [4])	Concentration (Homo sapiens [5]) [µM]	other results
Not Active	4.1	–	7.3	O=C(Cn1c(Cl)cnc(NCC(F)(F)c2cccc[n+]2[O-])c1=O)NCc1cccc(F)c1	0.71	0.86	Cmax ([6]; 0.5 mg/kg): 1370 nM
1.23	6.3	3200	7	O=C(Cn1c(Cl)cnc(NCC(F)(F)c2cccc[n+]2[O-])c1=O)NCc1ccccc1	1.3	0.94	–
1.91	1.2	770	5.2	CCOc1ccccc1CNC(=O)Cn1c(Cl)cnc(NCC(F)(F)c2cccc[n+]2[O-])c1=O	0.08	0.87	–
–	–	17	4.8	O=C(Cn1c(Cl)cnc(NCC(F)(F)c2ccccn2)c1=O)NCc1ccccc1F	–	1.24	–
2.24	3.7	–	3.6	O=C(Cn1c(Cl)cnc(NCC(F)(F)c2cccc[n+]2[O-])c1=O)NCc1ccccc1C(F)(F)F	0.05	0.93	Cmax ([6]; 0.5 mg/kg): 1430 nM
1.36	3.8	–	3	COc1ccccc1CNC(=O)Cn1c(Cl)cnc(NCC(F)(F)c2cccc[n+]2[O-])c1=O	0.44	0.56	Cmax ([6]; 0.5 mg/kg): 2480 nM
1.99	2.8	990	1.7	O=C(Cn1c(Cl)cnc(NCC(F)(F)c2cccc[n+]2[O-])c1=O)NCc1cc(F)ccc1C(F)(F)F	0	0.63	–
1.89	2.4	–	1.3	O=C(Cn1c(Cl)cnc(NCC(F)(F)c2cccc[n+]2[O-])c1=O)NCc1c(F)cccc1C(F)(F)F	0	0.88	Cmax ([6]; 0.7 mg/kg): 70 nM
1.23	6.2	210	0.85	O=C(Cn1c(Cl)cnc(NCC(F)(F)c2cccc[n+]2[O-])c1=O)NCc1c(F)cccc1F	3.4	0.33	–
1.81	1.1	2190	0.8	Cc1cccc(CNC(=O)Cn2c(Cl)cnc(NCC(F)(F)c3cccc[n+]3[O-])c2=O)c1	0.58	0.3	–
Not Active	2.6	–	0.26	O=C(Cn1c(Cl)cnc(NCC(F)(F)c2cccc[n+]2[O-])c1=O)NCc1cccc(Cl)c1	0	0.23	Cmax ([6]; 0.5 mg/kg): 1910 nM
2.11	3.6	1010	0.19	O=C(Cn1c(Cl)cnc(NCC(F)(F)c2cccc[n+]2[O-])c1=O)NCc1cccc(Br)c1	0.14	0.28	–
